UBC9 SUMO inh = SUMOylation inhibition | HTRF SUMOylation assay, SAE1/SAE2 + UBC9, in vitro | inhibition, % at 35 µM | 290,000 compounds, 0.36% hits; in the data active means inhibition above about 50%, passing the limit was not always enough
Target sequence (P63279 whole entry, looked up): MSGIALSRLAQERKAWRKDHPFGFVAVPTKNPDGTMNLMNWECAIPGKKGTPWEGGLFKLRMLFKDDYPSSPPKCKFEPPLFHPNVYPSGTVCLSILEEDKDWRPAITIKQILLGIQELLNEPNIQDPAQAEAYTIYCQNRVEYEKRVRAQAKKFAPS
p97 inhibitor = inhibitors of human p97 ATPase. AID 1481. recombinant p97 ATPase, Kinase-Glo ATP luminescence, 3 h. inhibition, % at 8 µM. P55072. 220,000 compounds, 0.42% hits; in the data active means inhibition above about 15%
14-3-3 Bad inh = disrupts binding of bovine 14-3-3 zeta to phospho-Bad peptide; 220,000 compounds, 0.71% hits; TR-FRET 14-3-3zeta/Dy647-pBad peptide displacement, 1 h; inhibition, % at 21.7 µM; P63103;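 active means inhibition above about 70%, limit read from the data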
Target sequence (P63103 whole entry, looked up): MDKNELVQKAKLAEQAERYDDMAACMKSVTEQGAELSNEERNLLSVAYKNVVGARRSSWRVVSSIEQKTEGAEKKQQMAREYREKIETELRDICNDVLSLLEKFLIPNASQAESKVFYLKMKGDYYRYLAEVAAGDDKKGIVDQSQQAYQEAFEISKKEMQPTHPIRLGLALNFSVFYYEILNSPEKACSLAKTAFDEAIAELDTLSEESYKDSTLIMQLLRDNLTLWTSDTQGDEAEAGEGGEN
NCF1 inh = p47phox (human) inhibition; p47phox/p22phox peptide binding, fluorescence polarization, 2 h; 220,000 compounds, 0.53% hits; AID 1274; P14598; inhibition, % at 24.7 µM
eIF4E 4G PPI = blocks eIF4E binding to eIF4G. P63073+Q04637. TR-FRET eIF4E-eIF4GI(517-606) binding, 2 h. inhibition, % at 21.7 µM. 220,000 compounds, 0.37% hits
Tb MetRS inh = Trypanosoma brucei MetRS inhibition; AID 624268; inhibition, % at 11.9 µM; purified T. brucei MetRS, ATP depletion, Kinase-Glo luminescence; 360,000 compounds, 0.4% hits;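 active means inhibition above a per-plate cutoff of the control wells' mean inhibition plus 3 SD, cut at about 5.5% in these data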
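assay system = parasite MetRS enzyme | timing = 15 min preincubation, 2 h reaction, all 25 °C | evaluation = percent inhibition relative to median high and low control wells | medium = HEPES buffer containing pyrophosphatase, BSA, spermine, DTT | compound = single dose, 11.9 µM final nominal, 0.9% final DMSO | detection = Kinase-Glo luminescence, ATP depletion format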
A number is an active result; – = inactive; · = no result given; + = active, no number; [ ] = dose if it differs, or a comment. This is a sample that favours compounds with a hit; in the whole collection about 1.6% have one here.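 How the source made its calls, unless noted: active means inhibition above about 30% (limit read from the data); inactive means the rest.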

SMILES	UBC9 SUMO inh	p97 inhibitor	14-3-3 Bad inh	NCF1 inh	eIF4E 4G PPI	Tb MetRS inh
N#Cc1c(NC(=O)CSc2nnc(-c3ccco3)n2-c2ccccc2)sc2c1CCC2	–	–	–	–	–	–
S=C(NCCc1ccccc1)N1CCN(Cc2ccccc2)CC1	–	–	–	–	–	–
COc1ccc(-c2csc(C(NC(C)=O)c3cccc(F)c3)n2)cc1 (centres undefined)	·	·	·	·	·	–
CC(C)=CCc1cc(-c2oc3cc(O)cc(O)c3c(=O)c2O)ccc1O	·	·	·	·	·	–
CC(C)CC(=O)Nc1nnc(SCC(=O)Nc2nccs2)s1	–	·	·	·	·	–
CC(=O)c1ccc(NC(=O)CSc2nnc(-c3ccco3)c(-c3ccco3)n2)cc1	90	–	–	–	–	–
CC1=Nc2cccc3cccc(c23)N1	–	–	–	158	–	–
C=CC[n+]1c(-c2ccc(C)cc2)csc1Nc1ccc(NC(C)=O)cc1	–	–	–	–	–	–
O=C(Cc1ccc([N+](=O)[O-])cc1)Nc1ccc(Cl)cc1	–	–	–	77	–	–
O=C(N/N=C/c1ccc(O)cc1)c1cccc(N/N=C/c2ccc(O)cc2)c1	–	17.4	–	–	–	–
Cc1ccc(OCCOc2ccc(S(=O)(=O)N3CCCC3)cc2C(N)=O)cc1	·	·	·	·	·	–
O=C(O)COc1ccc(/C=N/NC(=O)c2ccc(-c3csc(Nc4ccc(Cl)cc4)n3)cc2)cc1	86	–	94	–	72	–
O=C(C1CCN(Cc2cc(Cl)ccc2O)CC1)N1CCN(Cc2ccccc2)CC1	–	–	–	–	82	–
CC1CCCN(CCCOc2ccccc2-c2ccccc2)C1 (centres undefined)	–	–	–	31.0	–	–
O=C(Nc1ccc(F)cc1)C(c1ccnc2ccccc12)N1CCN(c2cccc(C(F)(F)F)n2)CC1 (centres undefined)	·	·	·	·	·	–
CCc1nn(C(C)C(=O)NCCc2ccc(OC)c(OC)c2)c(=O)c2cc3occc3n12 (centres undefined)	–	–	89.4	–	–	–
CCN(CC)C(=O)c1sc2nc(-c3ccccn3)[nH]c(=O)c2c1C	·	·	·	·	·	–
O=S(=O)(c1ccc(Cl)c(Cl)c1)c1snnc1-c1ccccc1	–	22.7	–	–	–	–
O=C(OCC(=O)c1ccc(S(=O)(=O)N2CCCC2)cc1)C1=COCCO1	–	–	–	+	–	–
COc1ccc(/C=C2\SC(=O)N(CCC(=O)Nc3ccccc3)C2=O)cc1OC	–	–	–	–	–	–
CCOC(=O)N1CCN(CC(=O)Nc2ccc(F)cc2F)CC1	–	–	–	–	–	–
CCCNS(=O)(=O)c1ccc(OC)c(Cl)c1Cl	–	–	–	30	–	–
N#Cc1c(N(CCO)CCO)nc(N)c2c(N)nc3c(c12)CC(=O)N3Cc1cccs1	–	28.8	–	–	–	–
N#Cc1ccccc1NC(=O)CSc1nnc(-c2ccncc2)o1	–	–	–	–	–	–
CCc1ccc(OCC(=O)N/N=C2\CC(=O)c3ccccc32)cc1	87	–	–	–	–	–
SMILES	UBC9 SUMO inh	p97 inhibitor	14-3-3 Bad inh	NCF1 inh	eIF4E 4G PPI	Tb MetRS inh
O=C(Nc1nnc(SCc2ccc(F)cc2)s1)c1ccc2ncsc2c1	–	–	80.3	–	54.4	–
Cc1ccc(-c2nnc(N3CC(C)OC(C)C3)c3ccccc23)cc1 (centres undefined)	–	–	75	–	–	–
CCn1cc(C=C2C(=O)c3ccccc3C2=O)c2ccccc21	–	–	–	75	–	–
O=c1cc(CCl)nc2sc3ccccc3n12	–	–	–	–	40	–
COc1cc2c(cc1OC)-c1cc(NCc3ccccn3)nc(=O)n1CC2	–	–	91[fluorescence artefact?]	–	88	–
c1ccc(-c2nc(NCc3ccco3)c3oc4ccccc4c3n2)cc1	–	–	72.6	–	–	–
Oc1ccc(N2CCN(C(=S)NCCc3ccccc3)CC2)cc1	–	–	–	95	–	–
Cc1c(C(=O)NCc2ccc(C(C)C)cc2)sc(=O)n1Cc1ccc(S(=O)(=O)N(C)C)cc1	·	·	·	·	·	–
CC(=NNC(=S)N1CCN(c2ccccn2)CC1)c1nccs1	·	·	·	·	·	–
CCn1c2ccc(OC)cc2c2nc3ccccc3nc21	–	–	–	–	–	·
COc1ccc(/C=N/Nc2ncnc3c2[nH]c2ccccc23)c(OC)c1OC	–	–	–	–	–	–
